Columns and labels:
[1] = tested on: Rattus norvegicus; assay: Hypolipidemic activity in Wistar rat assessed as reduction in plasma triglyceride level at 401 umol/kg/day administered through diet for 4 days; type: functional; settings: 96 h
Summary of the method: (§1)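 Young male Wistar rats (initial weight 170-190 g), groups of six, fed compound mixed into Purina Lab Chow ad libitum for 4 or 10 days; daily dose calculated from food consumption and body weight. Bled by cardiac puncture; plasma cholesterol and triglycerides by automated procedures; percent reduction versus simultaneous untreated controls, Student's t test.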

[2] = tested on: Rattus norvegicus; assay: Hypolipidemic activity in Wistar rat assessed as reduction in plasma triglyceride level at 430 umol/kg/day administered through diet for 4 days; type: functional; settings: 96 h; summary of the method: as §1
[3] = tested on: Rattus norvegicus; assay: Hypolipidemic activity in Wistar rat assessed as reduction in plasma cholesterol level at 401 umol/kg/day administered through diet for 4 days; type: functional; settings: 96 h
Summary of the method: (§2)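 Young male Wistar rats, 170-190 g at start, in groups of six, given compound mixed into Purina Lab Chow ad libitum for 4 or 10 days as stated. Daily dose was calculated from food consumption and body weight. Plasma was taken by cardiac puncture at the end and cholesterol measured by automated procedure. Results are % reduction versus a concurrent untreated control group, with Student's t test.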

[4] = tested on: Rattus norvegicus; assay: Hypolipidemic activity in Wistar rat assessed as reduction in plasma cholesterol level at 430 umol/kg/day administered through diet for 4 days; type: functional; settings: 96 h
Summary of the method: (§3)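 Young male Wistar rats, 170-190 g initial weight, groups of six, given compound mixed thoroughly into Purina Lab Chow ad libitum for 4 or 10 days as stated. Daily dose calculated from food consumption and body weight. Bled by cardiac puncture at end of treatment; plasma cholesterol measured by automated procedure. Expressed as percent reduction versus simultaneous untreated control group; Student's t test.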

[5] = tested on: Rattus norvegicus; assay: Increase in liver weight in Wistar rat at 401 umol/kg/day administered through diet for 4 days; type: ADME, organism-based; settings: in vivo, po, 96 h
Summary of the method: (§4)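 Male Wistar rats (170-190 g initial), groups of six, dosed via diet ad libitum for 4 or 10 days, daily dose from food consumption. Liver wet weight measured, expressed as g/100 g final body weight, compared with untreated controls run simultaneously.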

[6] = tested on: Rattus norvegicus; assay: Increase in liver weight in Wistar rat at 430 umol/kg/day administered through diet for 4 days; type: ADME, organism-based; settings: in vivo, po, 96 h; summary of the method: as §4
[7] = tested on: Rattus norvegicus; assay: Increase in cholesterol level in Wistar rat liver at 430 umol/kg/day administered through diet for 4 days; type: ADME, organism-based; settings: in vivo, po, 96 h
Summary of the method: (§5)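 Male Wistar rats (170-190 g), six per group, given compound by admixture to lab chow ad libitum for 4 or 10 days, dose derived from food intake. Liver cholesterol determined by automated procedure, expressed as mg/g wet tissue, compared with an untreated control group by Student's t test.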

[8] = tested on: Rattus norvegicus; assay: Hypolipidemic activity in Wistar rat assessed as reduction in plasma triglyceride level at 420 umol/kg/day administered through diet for 4 days; type: functional; settings: 96 h; summary of the method: as §1
[9] = tested on: Rattus norvegicus; assay: Hypolipidemic activity in Wistar rat assessed as reduction in plasma cholesterol level at 420 umol/kg/day administered through diet for 4 days; type: functional; settings: 96 h; summary of the method: as §3
[10] = tested on: Rattus norvegicus; assay: Increase in liver weight in Wistar rat at 420 umol/kg/day administered through diet for 4 days; type: ADME, organism-based; settings: in vivo, po, 96 h; summary of the method: as §4
[11] = tested on: Rattus norvegicus; assay: Hypolipidemic activity in Wistar rat assessed as reduction in plasma triglyceride level at 675 umol/kg/day administered through diet for 10 days; type: functional; settings: 240 h
[12] = tested on: Rattus norvegicus; assay: Hypolipidemic activity in Wistar rat assessed as reduction in plasma cholesterol level at 675 umol/kg/day administered through diet for 10 days; type: functional; settings: 240 h; summary of the method: as §1
[13] = tested on: Rattus norvegicus; assay: Increase in liver weight in Wistar rat at 675 umol/kg/day administered through diet for 10 days; type: ADME, organism-based; settings: in vivo, po, 240 h
[14] = tested on: Rattus norvegicus; assay: Hypolipidemic activity in Wistar rat assessed as reduction in plasma cholesterol level at 381 umol/kg/day administered through diet for 4 days; type: functional; settings: 96 h; summary of the method: as §2
[15] = tested on: Rattus norvegicus; assay: Hypolipidemic activity in Wistar rat assessed as reduction in plasma triglyceride level at 381 umol/kg/day administered through diet for 4 days; type: functional; settings: 96 h
Summary of the method: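 Young male Wistar rats (170-190 g initial weight), groups of six, fed test compound mixed into Purina Lab Chow ad libitum; daily dose calculated from food consumption and body weight. Bled by cardiac puncture at end of treatment; plasma triglycerides measured by automated procedure. Results given as percent reduction versus a simultaneous untreated control group, with significance by Student's t test.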

[16] = tested on: Rattus norvegicus; assay: Increase in liver weight in Wistar rat at 381 umol/kg/day administered through diet for 4 days; type: ADME, organism-based; settings: in vivo, po, 96 h
[17] = tested on: Rattus norvegicus; assay: Hypolipidemic activity in Wistar rat assessed as reduction in plasma triglyceride level at 420 umol/kg/day administered through diet for 10 days; type: functional; settings: 240 h; summary of the method: as §1
[18] = tested on: Rattus norvegicus; assay: Hypolipidemic activity in Wistar rat assessed as reduction in plasma cholesterol level at 420 umol/kg/day administered through diet for 10 days; type: functional; settings: 240 h; summary of the method: as §3
[19] = tested on: Rattus norvegicus; assay: Increase in cholesterol level in Wistar rat liver at 420 umol/kg/day administered through diet for 10 days; type: ADME, organism-based; settings: in vivo, po, 240 h; summary of the method: as §5
[20] = tested on: Rattus norvegicus; assay: Increase in liver weight in Wistar rat at 420 umol/kg/day administered through diet for 10 days; type: ADME, organism-based; settings: in vivo, po, 240 h
[21] = tested on: Rattus norvegicus; assay: Hypolipidemic activity in Wistar rat assessed as reduction in plasma cholesterol level at 419 umol/kg/day administered through diet for 10 days; type: functional; settings: 240 h; summary of the method: as §3
[22] = tested on: Rattus norvegicus; assay: Hypolipidemic activity in Wistar rat assessed as reduction in plasma triglyceride level at 419 umol/kg/day administered through diet for 10 days; type: functional; settings: 240 h; summary of the method: as §1
[23] = tested on: Rattus norvegicus; assay: Increase in cholesterol level in Wistar rat liver at 419 umol/kg/day administered through diet for 10 days; type: ADME, organism-based; settings: in vivo, po, 240 h; summary of the method: as §5
[24] = tested on: Rattus norvegicus; assay: Increase in liver weight in Wistar rat at 419 umol/kg/day administered through diet for 10 days; type: ADME, organism-based; settings: in vivo, po, 240 h; summary of the method: as §4
[25] = tested on: Rattus norvegicus; assay: Hypolipidemic activity in Wistar rat assessed as reduction in plasma cholesterol level at 505 umol/kg/day administered through diet for 4 days; type: functional; settings: 96 h; summary of the method: as §3
[26] = tested on: Rattus norvegicus; assay: Hypolipidemic activity in Wistar rat assessed as reduction in plasma triglyceride level at 505 umol/kg/day administered through diet for 4 days; type: functional; settings: 96 h
[27] = tested on: Rattus norvegicus; assay: Increase in liver weight in Wistar rat at 505 umol/kg/day administered through diet for 4 days; type: ADME, organism-based; settings: in vivo, po, 96 h
[28] = tested on: Rattus norvegicus; assay: Hypolipidemic activity in Wistar rat assessed as reduction in plasma triglyceride level at 456 umol/kg/day administered through diet for 10 days; type: functional; settings: 240 h
[29] = tested on: Rattus norvegicus; assay: Hypolipidemic activity in Wistar rat assessed as reduction in plasma cholesterol level at 456 umol/kg/day administered through diet for 10 days; type: functional; settings: 240 h; summary of the method: as §3
[30] = tested on: Rattus norvegicus; assay: Hypolipidemic activity in Wistar rat assessed as reduction in plasma triglyceride level at 449 umol/kg/day administered through diet for 4 days; type: functional; settings: 96 h
[31] = tested on: Rattus norvegicus; assay: Hypolipidemic activity in Wistar rat assessed as reduction in plasma cholesterol level at 449 umol/kg/day administered through diet for 4 days; type: functional; settings: 96 h; summary of the method: as §3
[32] = tested on: Rattus norvegicus; assay: Increase in liver weight in Wistar rat at 449 umol/kg/day administered through diet for 4 days; type: ADME, organism-based; settings: in vivo, po, 96 h
[33] = tested on: Rattus norvegicus; assay: Hypolipidemic activity in Wistar rat assessed as reduction in plasma cholesterol level at 418 umol/kg/day administered through diet for 4 days; type: functional; settings: 96 h; summary of the method: as §3
[34] = tested on: Rattus norvegicus; assay: Hypolipidemic activity in Wistar rat assessed as reduction in plasma triglyceride level at 418 umol/kg/day administered through diet for 4 days; type: functional; settings: 96 h; summary of the method: as §1
[35] = tested on: Rattus norvegicus; assay: Increase in liver weight in Wistar rat at 418 umol/kg/day administered through diet for 4 days; type: ADME, organism-based; settings: in vivo, po, 96 h; summary of the method: as §4
[36] = tested on: Rattus norvegicus; assay: Hypolipidemic activity in Wistar rat assessed as reduction in plasma cholesterol level at 443 umol/kg/day administered through diet for 4 days; type: functional; settings: 96 h; summary of the method: as §3
[37] = tested on: Rattus norvegicus; assay: Hypolipidemic activity in Wistar rat assessed as reduction in plasma triglyceride level at 443 umol/kg/day administered through diet for 4 days; type: functional; settings: 96 h; summary of the method: as §1

Question: What does the source list for `CCCCCCCCCCCCCCCCOc1cccc(C(=O)OC)c1`?
Answer: inhibition in vivo at 401 µmol/kg [1]: 0%; inhibition in vivo at 430 µmol/kg [2]: 0%; inhibition in vivo at 401 µmol/kg [3]: 0%; inhibition in vivo at 430 µmol/kg [4]: 0%; Activity [5]: 0%; Activity [6]: 3%

Question: Which inhibition in vivo at 430 µmol/kg [2] does the source give for `CCCCCCCCCCCCCCOc1ccc(C(=O)OC)o1` here?
Answer: 67%

Question: What about the inhibition in vivo at 430 µmol/kg [4] of the same compound?
Answer: 32%

Question: And the Activity [6]?
Answer: 8%

Question: And the Activity [7]?
Answer: 0%

Question: Which inhibition in vivo at 420 µmol/kg [8] does the source give for `CCCCCCCCCCCCCCOc1ccc(C(=O)C(F)(F)F)o1` here?
Answer: 30%

Question: What about the inhibition in vivo at 420 µmol/kg [9] of the same compound?
Answer: 2%

Question: And the Activity [10]?
Answer: 0%

Question: Which inhibition in vivo at 675 µmol/kg [11] does the source give for `CCCCCCOc1ccc(C(=O)O)cc1` here?
Answer: 16%

Question: What about the inhibition in vivo at 675 µmol/kg [12] of the same compound?
Answer: 6%

Question: And the Activity [13]?
Answer: 1%

Question: `CCCCCCCCCCCCCCOc1c(Cl)cc(C(=O)OC)cc1Cl` was tested. Which inhibition in vivo at 381 µmol/kg [14] did it give?
Answer: 1%

Question: And the inhibition in vivo at 381 µmol/kg [15]?
Answer: 73%

Question: And the Activity [16]?
Answer: 0%

Question: What does the source list for `CCCCCCCCCCCCCCOc1ccc(SCC(=O)O)cc1`?
Answer: inhibition in vivo at 420 µmol/kg [17]: 11%; inhibition in vivo at 420 µmol/kg [18]: 16%; Activity [19]: 3%; Activity [20]: 0%

Question: Which results are given for `CCCCCCCCCCCCCCCCOc1ccc(C(=O)O)cc1`?
Answer: inhibition in vivo at 419 µmol/kg [21]: 15%; inhibition in vivo at 419 µmol/kg [22]: 55%; Activity [23]: 17%; Activity [24]: 5%

Question: What does the source list for `CCCCCCCCCCCCCCCCCCOc1ccc(C(=O)O)o1`?
Answer: inhibition in vivo at 420 µmol/kg [17]: 53%; inhibition in vivo at 420 µmol/kg [9]: 18%; Activity [10]: 0%; Activity [19]: 18%

Question: Which results are given for `CCCCCCCCCCCCOc1cccc(C(=O)OC)c1`?
Answer: inhibition in vivo at 505 µmol/kg [25]: 7%; inhibition in vivo at 505 µmol/kg [26]: 55%; Activity [27]: 4%

Question: `CCCCCCCCCCCCCCCCOc1ccccc1C(=O)CC(=O)OC` was tested. Which inhibition in vivo at 456 µmol/kg [28] did it give?
Answer: 23%

Question: What about the inhibition in vivo at 456 µmol/kg [29] of the same compound?
Answer: 10%

Question: `CCCCCCCCCCCCCCOc1ccc(C(=O)N(CC)CC)cc1` was tested. Which inhibition in vivo at 449 µmol/kg [30] did it give?
Answer: 0%

Question: And the inhibition in vivo at 449 µmol/kg [31]?
Answer: 0%

Question: What about the Activity [32] of the same compound?
Answer: 5%

Question: Which results are given for `CCCCCCCCCCCCCCOc1ccc(C(=O)OCC)cc1Cl`?
Answer: inhibition in vivo at 418 µmol/kg [33]: 0%; inhibition in vivo at 418 µmol/kg [34]: 0%; Activity [35]: 0%

Question: What does the source list for `CCCCCCCCCCCCCCSc1ccc(C(=O)O)o1`?
Answer: inhibition in vivo at 443 µmol/kg [36]: 18%; inhibition in vivo at 443 µmol/kg [37]: 62%

— ChEMBL document CHEMBL3272012, “5-(Tetradecyloxy)-2-furancarboxylic acid and related hypolipidemic fatty acid-like alkyloxyarylcarboxylic acids” (J Med Chem, 1977)
